Here are results for 22 molecules from ChEMBL document CHEMBL1132599, “Bisquaternary ligands of the common allosteric site of M2 acetylcholine receptors: search for the minimum essential distances between the pharmacophoric elements” (J Med Chem, 1999).

Molecules are shown by their SMILES.

Data set [1] has as its target T1, Muscarinic acetylcholine receptor M2 (Sus scrofa, UniProt P06199).
T1 sequence (P06199 whole entry): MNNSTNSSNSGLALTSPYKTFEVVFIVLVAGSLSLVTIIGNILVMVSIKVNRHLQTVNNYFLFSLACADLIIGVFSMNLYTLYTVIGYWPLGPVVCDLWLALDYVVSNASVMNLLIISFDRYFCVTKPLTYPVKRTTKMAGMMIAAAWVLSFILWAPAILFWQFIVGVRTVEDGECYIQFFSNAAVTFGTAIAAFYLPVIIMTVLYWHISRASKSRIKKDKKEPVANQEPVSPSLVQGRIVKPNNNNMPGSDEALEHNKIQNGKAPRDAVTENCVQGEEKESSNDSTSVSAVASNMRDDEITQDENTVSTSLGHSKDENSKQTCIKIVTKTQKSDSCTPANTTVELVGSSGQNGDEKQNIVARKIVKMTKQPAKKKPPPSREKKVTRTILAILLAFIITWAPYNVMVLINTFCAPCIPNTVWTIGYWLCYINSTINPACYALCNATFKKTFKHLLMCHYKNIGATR
The experiment in a line: Allosteric potency against the dissociation of radioligand [3H]N-methylscopolamine from the porcine cardiac Muscarinic acetylcholine receptor M2. The method, boiled down:
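Porcine ventricular membranes: homogenized in 0.32 M sucrose, spun at 300g then 80000g, resuspended in 50 mM Tris-HCl pH 7.4. Labeled with 0.2 nM [3H]NMS for 30 min in 2.6 mM MgHPO4/45 mM Tris-HCl, pH 7.3, 37 °C. Dissociation started with 1 µM atropine plus modulator, sampled up to 2 h (some two-point, 0 and 4 min), then filtered and counted. EC50 is the concentration halving monoexponential k-1 (4–6 concentrations).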

The nature of data set [2]: Half life (t1/2) value of the compound. The format is ADME. The method, boiled down:
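Chemical hydrolysis followed by UV spectroscopy for 24 h at 20 °C in TRIS-HCl–Mg buffer (3.6 mM MgHPO4, 50 mM TRIS, pH 7.3); half-life of the compound reported in hours.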

In data set [1], `O=C1c2ccccc2C(=O)N1CO/N=C/c1cc[n+](CCC[n+]2ccc(/C=N/OCN3C(=O)c4ccccc4C3=O)cc2)cc1` returned an EC50 of 0.51 µM.
On the same count and under the same terms, then `O=C1c2ccccc2C(=O)N1CCCO/N=C/c1cc[n+](CCC[n+]2ccc(/C=N/OCCCN3C(=O)c4ccccc4C3=O)cc2)cc1`, with 0.52 µM.
Regarding `C[N+](C)(CCCC[N+](C)(C)CCCN1C(=O)c2ccccc2C1=O)CCCN1C(=O)c2ccccc2C1=O.[Br-].[Br-]`, the half-life in data set [2] was 14 h. The molecule also returned an EC50 in data set [1] of 2.69 µM.
In data set [1], `O=C1c2ccccc2C(=O)N1CCCO/N=C/c1cc[n+](CCCCCC[n+]2ccc(/C=N/OCCCN3C(=O)c4ccccc4C3=O)cc2)cc1` registered an EC50 of 0.45 µM.
`C[N+](C)(CCCCCCCCCC[N+](C)(C)CCCN1C(=O)c2ccccc2C1=O)CCCN1C(=O)c2ccccc2C1=O.[Br-].[Br-]` had a half-life in data set [2] of 19.3 h. The EC50 in data set [1] stood at 0.53 µM.
Regarding `O=C1c2ccccc2C(=O)N1CO/N=C/c1cc[n+](CCCC[n+]2ccc(/C=N/OCN3C(=O)c4ccccc4C3=O)cc2)cc1`, in data set [1], it took 1.9 µM to reach a half-maximal effect (EC50).
In turn, `C[N+](C)(CCCCCCC[N+](C)(C)CCCN1C(=O)c2ccccc2C1=O)CCCN1C(=O)c2ccccc2C1=O.[Br-].[Br-]` showed a half-life in data set [2] of 16.4 h. In data set [1], this molecule registered an EC50 of 0.37 µM.
In data set [1], `O=C1c2ccccc2C(=O)N1CCCC[n+]1ccc(CCc2cc[n+](CCCCN3C(=O)c4ccccc4C3=O)cc2)cc1` returned an EC50 of 0.47 µM. In other words, the sub-micromolar range.
The molecule `O=C1c2ccccc2C(=O)N1CC[n+]1ccc(CCCc2cc[n+](CCN3C(=O)c4ccccc4C3=O)cc2)cc1` showed a half-maximal effective concentration (EC50) in data set [1] of 3.49 µM.
In turn, `O=C1c2ccccc2C(=O)N1CCCC[n+]1ccc(-c2cc[n+](CCCCN3C(=O)c4ccccc4C3=O)cc2)cc1` came in with an EC50 in data set [1] of 4.65 µM.
With `O=C1c2ccccc2C(=O)N1CCCO/N=C/c1cc[n+](CCCC[n+]2ccc(/C=N/OCCCN3C(=O)c4ccccc4C3=O)cc2)cc1`, in data set [1], the EC50 turned out to be 0.35 µM.
On to `C[N+](C)(CCCCCC[N+](C)(C)CCCN1C(=O)c2ccccc2C1=O)CCCN1C(=O)c2ccccc2C1=O.[Br-].[Br-]`, for which, in data set [2], the half-life is 18 h. This molecule also registered an EC50 in data set [1] of 1.44 µM.
The molecule `O=C1c2ccccc2C(=O)N1CO/N=C/c1cc[n+](CCCCCC[n+]2ccc(/C=N/OCN3C(=O)c4ccccc4C3=O)cc2)cc1` displayed an EC50 in data set [1] of 1.4 µM.
`C[N+](C)(CCCN1C(=O)c2ccccc2C1=O)CCCN1C(=O)c2ccccc2C1=O` had an EC50 in data set [1] of 8.82 µM.
With `O=C1c2ccccc2C(=O)N1C[n+]1ccc(CCCc2cc[n+](CN3C(=O)c4ccccc4C3=O)cc2)cc1`, the EC50 in data set [1] is 50.8 µM.
In turn, `O=C1c2ccccc2C(=O)N1CCC[n+]1ccc(CCCc2cc[n+](CCCN3C(=O)c4ccccc4C3=O)cc2)cc1` showed a concentration giving a half-maximal response (EC50) in data set [1] of 4.87 µM. Against the preceding molecule, the EC50 is about 10-fold lower.
Molecule `C[N+](C)(CCCCC[N+](C)(C)CCCN1C(=O)c2ccccc2C1=O)CCCN1C(=O)c2ccccc2C1=O.[Br-].[Br-]` had a half-life in data set [2] of 17.4 h. For the same molecule, a half-maximal response in data set [1] (EC50) required 1.39 µM.
The corresponding values for `C[N+](C)(CCCCCCCC[N+](C)(C)CCCN1C(=O)c2ccccc2C1=O)CCCN1C(=O)c2ccccc2C1=O.[Br-].[Br-]` are 35.2 h and 0.57 µM.
In data set [1], `O=C1c2ccccc2C(=O)N1CCCC[n+]1ccc(CCCc2cc[n+](CCCCN3C(=O)c4ccccc4C3=O)cc2)cc1` came in with a half-maximal effective concentration (EC50) of 0.63 µM. This lies in the sub-micromolar range.
In the case of `O=C1c2ccccc2C(=O)N1CCC[n+]1ccc(CCc2cc[n+](CCCN3C(=O)c4ccccc4C3=O)cc2)cc1`, in data set [1], the midpoint of the response, the EC50, lay at 2.34 µM.
As for `O=C1c2ccccc2C(=O)N1CCCO/N=C/c1cc[n+](CCCCC[n+]2ccc(/C=N/OCCCN3C(=O)c4ccccc4C3=O)cc2)cc1`, a half-maximal response in data set [1] (EC50) required 0.51 µM. This EC50 lies about 4.6-fold lower than the previous one.
In turn, `C[N+](C)(CCCN1C(=O)c2ccccc2C1=O)CCC[N+](C)(C)CCCN1C(=O)c2ccccc2C1=O.[Br-].[Br-]` had a half-life in data set [2] of 14.5 h. The molecule further came in with an EC50 in data set [1] of 3.8 µM.

One may read the EC50 as the concentration that produces a half-maximal response. A high value points to a less potent agent. One may read the half-life as the time in which the quantity being followed falls by half. Low readings indicate fast loss, high ones slow loss.
